Tests used:
[1] = folding enthalpy; higher = less favourable; fluorescence melt of hairpins on a sequencing array, two-state fit; settings: sodium 0.088 M
Procedure, shortened: (§1)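 Folding enthalpy and melting temperature were estimated with bootstrapped two-state fits and combined across four replicates by inverse-variance weighting, with fitted temperatures raised by 9.35 °C to match UV melts. The data were Cy3 fluorescence of library hairpins, with annealed Cy3 and quencher oligos, on a sequenced MiSeq flow cell in 50 mM Na-HEPES pH 8.0, 25 mM NaCl, imaged in 2.5 °C steps up to 60 °C and normalised to pre-quench Cy3 and control constructs.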

[2] = melting temperature; fluorescence melt of hairpins on a sequencing array, two-state fit, raised by 9.35 °C to match UV melts; settings: sodium 0.088 M
Procedure, shortened: as §1

Sequence | folding enthalpy [1] [kcal/mol] | Tm [2] [°C]
GTACGCGGAAACGCGCAC ((.((((....)))).)) | -14 | 52.9
GATCCTAATAAGGATC ((((((....)))))) | -40.1 | 50.8
GCTCCCGAAAGGGTAGC ((((((....))).))) | -32.2 | 54.4
GCTAGGCGAAAGCCAGGC ((..(((....)))..)) | -16.8 | 54.9
GATCCTAGTAAGGATC ((((((....)))))) | -41.1 | 52.2
GAGAAACGAAAGTTCCTC (((.(((....))).))) | -27 | 36.5
GGACGCCGAAAGGCATCC (((.(((....))).))) | -22.6 | 52.6
GATCCATGTTGGATC ((((((...)))))) | -36.8 | 52
GTCAGTCGAAAGACAGAC (((.(((....))).))) | -39.4 | 51
GAAGAGGAAACTCTTC ((((((....)))))) | -34.2 | 48.3
GATCCCCGAGGGGATC ((((((....)))))) | -37.2 | 68.5
GACGTTGGAAACAACGCC (.(((((....))))).) | -12.4 | 48.8
GGAAAGGGAAACCTTTCC (((((((....))))))) | -41.9 | 55.8
GATAGCGCGAAAGCGATC (((..(((....)))))) | -9.46 | 32.2
GACCGGAAACGGTC (((((....))))) | -28.3 | 67.5
GTACTCGGAAACGAGCAC ((.((((....)))).)) | -19.3 | 48.6
GATCTTCCCAAAGATC ((((((....)))))) | -32.6 | 45.5
GTCATTGGAAACAATGAC (((((((....))))))) | -41.8 | 58.3
GTTCTCGAAAGAGGGAAC ((((((....)))..))) | -17.6 | 31.4
GACAACGCGAAAGCGGTC (((..(((....)))))) | -13.7 | 44.9
GCCCAGCGAAAGCAGCGC ((.(.((....)).).)) | -13.9 | 46.5
GCTACAGGAAACTATAGC ((((.((....)).)))) | -12.1 | 31.7
GCACCCGCGAAAGCGTGC (((..(((....)))))) | -14.5 | 42.6
GCGAGTGGAAACACTTGC ((.((((....)))).)) | -39.2 | 53.6

Sequence | folding enthalpy [1] [kcal/mol] | Tm [2] [°C]
GCATTCCGAAAGGATGC (((.(((....)))))) | -30.7 | 53.7
GGACAAGCGAAAGCTTCC (((..(((....)))))) | -12.3 | 29.2
GAGAACGAAAGTTCGCTC ((((((....)))..))) | -19.8 | 53.6
GATGCCGGAAACGACACC (.((.((....)).)).) | -13.5 | 24.4
GATCCCACTGGGATC ((((((...)))))) | -34.8 | 60.9
GCTTCCGAAAGGATCAGC ((((((....)))..))) | -21.7 | 34
GCAATGCGAAAGCAATGC (((.(((....))).))) | -40 | 56.5
CTATTGAAAAATAG (((((....))))) | -8.21 | 23.4
GTCGGAGGAAACTTCGGC (.((.((....)).)).) | -24.3 | 38.4
GATCCCTGCAGGGATC ((((((....)))))) | -37.8 | 66
GTGATGGGAAACCGTCAC ((((.((....)).)))) | -50.2 | 52.9
GCTCTCTCGAAAGAGAGC (((..(((....)))))) | -26.9 | 60.3
GCCGCGCGAAAGCGCTGC ((.((((....)))).)) | -16.6 | 61.5
GATCCCTTGCGGGATC ((((((....)))))) | -39.6 | 60.7
GACGTAGGAAACTACATC ((.((((....)))).)) | -13.1 | 28.4
GCCGTTGGAAACAATGGC (((.(((....))).))) | -36.6 | 55.8
GCGAGGCGAAAGCGCCGC (((..((....))..))) | -12.5 | 63.8
GCAGTGCGAAAGCAAGGC ((..(((....)))..)) | -16.1 | 56.7
GCTATGCGAAAGCTGAGC (((..((....))..))) | -21.9 | 47.4
GTAGAACGAAAGTTTAC (((.(((....)))))) | -9.99 | 27.4
GATCGGGTGGCCGATC ((((((....)))))) | -40.4 | 57
GCGAGGCGAAAGCATTGC ((.(.((....)).).)) | -22.5 | 54.3
GGCAGGGGAAACCCTACC ((.((((....)))).)) | -26.6 | 43.7
GCACTGGGAAACCAGTAC (.(((((....))))).) | -14.9 | 38.1

Sequence | folding enthalpy [1] [kcal/mol] | Tm [2] [°C]
GCTAGCGAAAGCTTCAGC ((((((....)))..))) | -10.9 | 39.1
GGTGACACGAAAGTGACC (((..(((....)))))) | -15.8 | 38.1
GATCAACAATTTGATC ((((((....)))))) | -26.8 | 38
GATCCTTATAGGATC ((((((...)))))) | -32.5 | 57.4
GAGAGCGAAAGCTCGCTC ((((((....)))..))) | -13 | 66.9
GTAGCGAAAGCTAC (((((....))))) | -25.8 | 68.7
GATCACTAAAGTGATC ((((((....)))))) | -38.6 | 54.5
GATCTGCACTCAGATC ((((((....)))))) | -34.1 | 48.9
GATCTCACGGAGATC ((((((...)))))) | -41.9 | 54.1
GGTCATGGAAACATGACC (((((((....))))))) | -51.8 | 65.5
GAAGAAGGAAACTTCTTC (((((((....))))))) | -48.8 | 50.6
GTGTCAACGAAAGTTCAC (((..(((....)))))) | -8.71 | 29.8
GAGACAGCGAAAGCTCTC (((..(((....)))))) | -9.49 | 45.5
GATCCGCAATCGGATC ((((((....)))))) | -35.1 | 56
CGCTCCGGAAACGGGCG (((.(((....)))))) | -32.5 | 54.1
GCGTGATCACGC ((((....)))) | -35.6 | 59.1
GATTTGGGAAACCAAATC (((((((....))))))) | -40.9 | 55
GTGTGCGAAAGCAGCAC ((((((....))).))) | -20.1 | 52.5
GATCAAAATGTTGATC ((((((....)))))) | -28.1 | 38.4
GTCCTGGGAAACCAGAAC ((.((((....)))).)) | -19.7 | 35.5
GCGGTGCGAAAGCGTCGC (((..((....))..))) | -32.6 | 65.1
GATCACCAACGTGATC ((((((....)))))) | -41.6 | 53.8
CCAGTGAAAACTGG (((((....))))) | -19.8 | 50.8
GGGTACGGAAACGTACTC (.(((((....))))).) | -16.1 | 51.2

Sequence | folding enthalpy [1] [kcal/mol] | Tm [2] [°C]
GCACACGAAAGTGCCTGC ((((((....)))..))) | -13.2 | 34.7
GCGGAAGAAATTCCGC ((((((....)))))) | -34.9 | 61.8
GATCGAGAAGTCGATC ((((((....)))))) | -31.1 | 55.4
GTCTCAGGAAACTAAGAC ((((.((....)).)))) | -11.5 | 24.2
GCAGCGCGAAAGCGTGC (((.(((....)))))) | -14 | 62.2
GCGGGCGAAAGCCATCGC ((((((....)))..))) | -21.1 | 52.8
GGGCGGGCGAAAGCCCCC (((..(((....)))))) | -11.5 | 51.2
GATCCGAAACGGATC ((((((...)))))) | -35.4 | 57
GATCTGGATCAGATC ((((((...)))))) | -29.6 | 47.9
GATCCCTCGAGGGATC ((((((....)))))) | -41.7 | 62
GATCGCAGCTGCGATC ((((((....)))))) | -41 | 69.3
GATCCCCTGAGGGATC ((((((....)))))) | -31.8 | 61.9
GCTGAAGGAAACTTCGGC ((.((((....)))).)) | -49.4 | 51.3
GCTGCGCGAAAGCGAGGC ((..(((....)))..)) | -20.3 | 60.6
GATCACATTGTGATC ((((((...)))))) | -33.7 | 57.9
GGAGCCGAAAGGCCTCC ((((((....))).))) | -24.4 | 54.5
GATCACAGACGTGATC ((((((....)))))) | -37 | 57
GAAATGGAAACATTTC ((((((....)))))) | -30.2 | 46.7
GCGCTGCGAAAGCTGAGC ((.(.((....)).).)) | -21.2 | 57.6
GATCAGTGCGCTGATC ((((((....)))))) | -44.1 | 56.6
GATCAGGGAAACCTGATC (((((((....))))))) | -41.8 | 59

— the array DNA melting data of Ke et al. (doi:10.1101/2024.01.08.574731)
